Results reported in ChEMBL document CHEMBL2203075, “Terpecurcumins A-I from the rhizomes of Curcuma longa: absolute configuration and cytotoxic activity” (J Nat Prod, 2012).

Assays:
Format in all cases: functional, cell-based
[1] = tested on: HepG2; experiment: Cytotoxicity against human HepG2 cells after 72 hrs by crystal violet staining based microplate reader analysis; settings: HepG2, 72 h
Procedure, shortened: (§1)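 ATCC HepG2 and MDA-MB-231 cells grown in DMEM with 10% FBS and no antibiotics. Medium was changed at 50–60% confluence (24–48 h post-plating), then cells were exposed for 72 h. Fixation used 1% glutaraldehyde in PBS for 15 min, followed by 0.02% aqueous crystal violet for 30 min. After a PBS wash and 70% EtOH solubilization, absorbance was read at 570 nm (ref 405 nm). IC50 derived; Taxol was the positive control.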

[2] = tested on: MDA-MB-231; experiment: Cytotoxicity against human MDA-MB-231 cells after 72 hrs by crystal violet staining based microplate reader analysis; settings: MDA-MB-231, 72 h; procedure, shortened: as §1
[3] = tested on: A549; experiment: Cytotoxicity against human A549 cells after 72 hrs by crystal violet staining based microplate reader analysis; settings: A549, 72 h
Procedure, shortened: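 At 50–60% confluence (24–48 h after plating), medium was refreshed before a 72 h treatment. Cells were fixed in 1% glutaraldehyde/PBS for 15 min and stained with 0.02% crystal violet for 30 min. After a PBS wash, dye was solubilized in 70% EtOH and read at A570 (ref 405 nm). IC50 reported; Taxol was the positive control.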

Compound | IC50 [1] [µM] | IC50 [2] [µM] | IC50 [3] [µM]
COc1cc(/C=C/C(=O)/C=C(O)/C=C/c2cc(OC)c(O)c([C@H]3C=C(C)CC[C@@H]3[C@@H](C)CC(=O)C=C(C)C)c2)ccc1O [TERPECURCUMIN I] | 50.3 | 69.5 | 41.1
COc1cc(/C=C/C(=O)/C=C(O)/C=C/c2cc(OC)c(O)c([C@H]3C=C(C)[C@@H](O)C[C@@H]3[C@@H](C)CCC=C(C)C)c2)ccc1O [TERPECURCUMIN H] | 54.6 | 43.7 | 84.3
COc1cc(/C=C/C(=O)/C=C(O)/C=C/c2ccc(O[C@]3(C)C=C[C@@H]([C@@H](C)CC(=O)C=C(C)C)C[C@@H]3O)c(OC)c2)ccc1O [TERPECURCUMIN F] | 15.7 | 19.4 | 15.2
O=C(/C=C/c1ccc(O)cc1)CC(=O)/C=C/c1ccc(O)cc1 [BISDEMETHOXYCURCUMIN] | 62.9 | 38.5 | 38.1
COc1cc(/C=C/C(=O)/C=C(O)/C=C/c2ccc(O[C@H]3C[C@H]([C@@H](C)CCC=C(C)C)C=C[C@@]3(C)O)c(OC)c2)ccc1O [TERPECURCUMIN C] | 29.5 | 24.6 | 35
COc1cc(/C=C/C(=O)/C=C(O)/C=C/c2ccc(O[C@H]3C=C(C)[C@@H](O)C[C@@H]3[C@@H](C)CC(=O)C=C(C)C)c(OC)c2)ccc1O [BISABOLOCURCUMIN ETHER] | 15.4 | 10.6 | 16.1
COc1cc(/C=C/C(=O)/C=C(O)/C=C/c2ccc(O[C@H]3C[C@H]([C@@H](C)CCC=C(C)C)[C@@H](O)C=C3C)c(OC)c2)ccc1O [TERPECURCUMIN B] | 64.1 | 74.9 | 61.9
COc1cc(/C=C/C(O)=C/C(=O)/C=C/c2ccc(O)cc2)ccc1O [DEMETHOXYCURCUMIN] | 58.1 | 44.3 | 38.1
CC(C)=CC(=O)C[C@H](C)[C@H]1C[C@H](O)C(C)=C[C@@H]1Oc1ccc(/C=C/C(O)=C/C(=O)/C=C/c2ccc(O)cc2)cc1 [DIDEMETHOXYBISABOLOCURCUMIN ETHER] | 22.7 | 30.8 | 27.4
COc1cc(/C=C/C(=O)/C=C(O)/C=C/c2ccc(O[C@]3(C)C=C[C@@H]([C@@H](C)CC(=O)C=C(C)C)C[C@@H]3O)cc2)ccc1O [TERPECURCUMIN G] | 17.1 | 15.9 | 14.5
CC(=O)O[C@H]1C(=O)[C@@]2(C)[C@H]([C@H](OC(=O)c3ccccc3)[C@]3(O)C[C@H](OC(=O)[C@H](O)[C@@H](NC(=O)c4ccccc4)c4ccccc4)C(C)=C1C3(C)C)[C@]1(OC(C)=O)CO[C@@H]1C[C@@H]2O [PACLITAXEL] | 0.054 | 0.052 | 0.056
COc1cc(/C=C/C(=O)/C=C(O)/C=C/c2ccc(O[C@H]3C[C@H]([C@@H](C)CC(=O)C=C(C)C)C=C[C@@]3(C)O)c(OC)c2)ccc1O [TERPECURCUMIN D] | 18.3 | 15.9 | 14.3
COc1cc(/C=C/C(=O)CC(=O)/C=C/c2ccc(O)c(OC)c2)ccc1O [CURCUMIN] | 31.3 | 37.8 | 49.2
COc1cc(/C=C/C(O)=C/C(=O)/C=C/c2ccc(O)cc2)ccc1O[C@H]1C=C(C)[C@@H](O)C[C@@H]1[C@@H](C)CC(=O)C=C(C)C [DEMETHOXYBISABOLOCURCUMIN ETHER] | 13 | 10.3 | 16.6
COc1cc(/C=C/C(=O)/C=C(O)/C=C/c2ccc(O[C@]3(C)C=C[C@@H]([C@@H](C)CCC=C(C)C)C[C@@H]3O)c(OC)c2)ccc1O [TERPECURCUMIN E] | 35.9 | 84.1 | 41.4
COc1cc(/C=C/C(=O)/C=C(O)/C=C/c2ccc(O[C@H]3C=C(C)[C@@H](O)C[C@@H]3[C@@H](C)CCC=C(C)C)c(OC)c2)ccc1O [TERPECURCUMIN A] | 25 | 27.3 | 30.6
